Source: ChEMBL document CHEMBL1139389, “Discovery of the Poly(ADP-ribose) polymerase (PARP) inhibitor 2-[(R)-2-methylpyrrolidin-2-yl]-1H-benzimidazole-4-carboxamide (ABT-888) for the treatment of cancer” (J Med Chem, 2009)

Assays:
[1] = target: Poly [ADP-ribose] polymerase 2 (Homo sapiens, UniProt Q9UGN5); test: Inhibition of human recombinant PARP2
[2] = Oral bioavailability in CD1 mouse at 10 mg/kg; type: ADME, organism-based; conditions: in vivo
How it was run: (§1)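 Mouse PK: oral dose 10 mg/kg in 2.5% EtOH, 1 drop Tween-80, 25% PEG400 in PBS; iv dose 3 mg/kg in 2.5% EtOH, 5% DMSO, 1 drop Tween-80, 25% PEG400 in PBS. Oral bioavailability, iv half-life, oral AUC and Cmax derived from plasma profiles.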

[3] = Half life in CD1 mouse at 3 mg/kg, iv; type: ADME, organism-based; design: dose 3 mg/kg, route intravenous; conditions: in vivo; how it was run: as §1
[4] = AUC in CD1 mouse at 10 mg/kg, po; type: ADME, organism-based; design: dose 10 mg/kg, route oral; conditions: plasma; how it was run: as §1
[5] = Cmax in CD1 mouse at 10 mg/kg, po; type: ADME, organism-based; design: dose 10 mg/kg, route oral; conditions: in vivo; how it was run: as §1
[6] = Volume of distribution at steady state in Sprague-Dawley rat at 5 mg/kg; type: ADME, organism-based; design: dose 5 mg/kg; conditions: in vivo, read-out: Vdss
[7] = Clearance in Sprague-Dawley rat at 5 mg/kg; type: ADME, organism-based; design: dose 5 mg/kg; conditions: in vivo
[8] = Oral bioavailability in Beagle dog at 2.5 mg/kg; type: ADME, organism-based, Canis lupus familiaris; conditions: in vivo
[9] = Half life in Beagle dog at 2.5 mg/kg, iv; type: ADME, organism-based, Canis lupus familiaris; design: dose 2.5 mg/kg, route intravenous; conditions: in vivo
[10] = AUC in Beagle dog at 2.5 mg/kg, po; type: ADME, organism-based, Canis lupus familiaris; design: dose 2.5 mg/kg, route oral; conditions: plasma
[11] = Cmax in Beagle dog at 2.5 mg/kg, po; type: ADME, organism-based, Canis lupus familiaris; design: dose 2.5 mg/kg, route oral; conditions: in vivo
[12] = Volume of distribution at steady state in Beagle dog at 2.5 mg/kg; type: ADME, organism-based, Canis lupus familiaris; design: dose 2.5 mg/kg; conditions: in vivo, read-out: Vdss
[13] = Clearance in Beagle dog at 2.5 mg/kg; type: ADME, organism-based, Canis lupus familiaris; design: dose 2.5 mg/kg; conditions: in vivo
[14] = Oral bioavailability in cynomolgus monkey at 2.5 mg/kg; type: ADME, organism-based, Macaca fascicularis; conditions: in vivo
[15] = Half life in cynomolgus monkey at 2.5 mg/kg, iv; type: ADME, organism-based, Macaca fascicularis; design: dose 2.5 mg/kg, route intravenous; conditions: in vivo
[16] = AUC in cynomolgus monkey at 2.5 mg/kg, po; type: ADME, organism-based, Macaca fascicularis; design: dose 2.5 mg/kg, route oral; conditions: plasma
[17] = Cmax in cynomolgus monkey at 2.5 mg/kg, po; type: ADME, organism-based, Macaca fascicularis; design: dose 2.5 mg/kg, route oral; conditions: in vivo
[18] = Volume of distribution at steady state in cynomolgus monkey at 2.5 mg/kg; type: ADME, organism-based, Macaca fascicularis; design: dose 2.5 mg/kg; conditions: in vivo, read-out: Vdss
[19] = Clearance in cynomolgus monkey at 2.5 mg/kg; type: ADME, organism-based, Macaca fascicularis; design: dose 2.5 mg/kg; conditions: in vivo
[20] = Volume of distribution at steady state in CD1 mouse at 10 mg/kg; type: ADME, organism-based; design: dose 10 mg/kg; conditions: in vivo, read-out: Vdss
[21] = Clearance in CD1 mouse at 10 mg/kg; type: ADME, organism-based; design: dose 10 mg/kg; conditions: in vivo
How it was run: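 Mouse pharmacokinetics. Oral dose of 10 mg/kg in 2.5% EtOH, 1 drop Tween-80 and 25% PEG400 in PBS. Intravenous dose of 3 mg/kg in 2.5% EtOH, 5% DMSO, 1 drop Tween-80 and 25% PEG400 in PBS.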

[22] = Oral bioavailability in Sprague-Dawley rat at 5 mg/kg; type: ADME, organism-based; conditions: in vivo
[23] = Half life in Sprague-Dawley rat at 5 mg/kg, iv; type: ADME, organism-based; design: dose 5 mg/kg, route intravenous; conditions: in vivo
[24] = AUC in Sprague-Dawley rat at 5 mg/kg, po; type: ADME, organism-based; design: dose 5 mg/kg, route oral; conditions: plasma
[25] = Cmax in Sprague-Dawley rat at 5 mg/kg, po; type: ADME, organism-based; design: dose 5 mg/kg, route oral; conditions: in vivo
[26] = test system: MX1; test: animal or person; conditions: Mus musculus, MX1, ip, 816 h, read-out: TGI

Sequence of Poly [ADP-ribose] polymerase 2 (Q9UGN5 whole entry): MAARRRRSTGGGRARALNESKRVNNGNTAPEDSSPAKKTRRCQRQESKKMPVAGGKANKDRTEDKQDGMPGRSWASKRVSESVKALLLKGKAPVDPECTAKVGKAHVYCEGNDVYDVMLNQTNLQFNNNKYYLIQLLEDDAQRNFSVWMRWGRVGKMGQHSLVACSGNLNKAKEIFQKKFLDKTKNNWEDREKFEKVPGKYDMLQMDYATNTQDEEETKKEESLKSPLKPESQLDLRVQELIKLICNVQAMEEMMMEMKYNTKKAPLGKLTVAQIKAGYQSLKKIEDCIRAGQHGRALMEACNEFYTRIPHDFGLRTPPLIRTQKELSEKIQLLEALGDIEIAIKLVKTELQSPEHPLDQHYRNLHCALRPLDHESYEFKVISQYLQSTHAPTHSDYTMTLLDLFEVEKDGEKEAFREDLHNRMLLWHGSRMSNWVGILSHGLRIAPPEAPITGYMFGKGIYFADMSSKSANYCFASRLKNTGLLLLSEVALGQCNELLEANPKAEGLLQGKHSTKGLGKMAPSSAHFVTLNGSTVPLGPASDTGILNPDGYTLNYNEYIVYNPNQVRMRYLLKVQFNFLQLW

SMILES: C[C@]1(c2nc3c(C(N)=O)cc(F)cc3[nH]2)CCCN1
- Ki [1]: 4 nM
- bioavailability [2]: 100%
- half-life [3]: 0.5 h
- AUC [4]: 1.5 µg·h/mL
- Cmax [5]: 1 µg/mL

SMILES: CN1CCCC1(C)c1nc2c(C(N)=O)cccc2[nH]1 (stereo not drawn)
- bioavailability [2]: 36%
- half-life [3]: 0.55 h
- AUC [4]: 0.2 µg·h/mL
- Cmax [5]: 0.1 µg/mL

SMILES: CC(C)N1CCC(C)(c2nc3c(C(N)=O)cccc3[nH]2)C1 (stereo not drawn)
- bioavailability [2]: 100%
- half-life [3]: 1.4 h
- AUC [4]: 1 µg·h/mL
- Cmax [5]: 0.5 µg/mL

SMILES: C[C@@]1(c2nc3c(C(N)=O)cccc3[nH]2)CCCN1
- Vd [6]: 7.5 L/kg
- clearance [7]: 2 L/h/kg
- bioavailability [8]: 48%
- half-life [9]: 2.2 h
- AUC [10]: 1.4 µg·h/mL
- Cmax [11]: 0.5 µg/mL
- Vd [12]: 2.9 L/kg
- clearance [13]: 0.9 L/h/kg
- bioavailability [14]: 39%
- half-life [15]: 1.5 h
- AUC [16]: 0.7 µg·h/mL
- Cmax [17]: 0.2 µg/mL
- Vd [18]: 3 L/kg
- clearance [19]: 1.4 L/h/kg
- bioavailability [2]: 66%
- half-life [3]: 1.2 h
- AUC [4]: 1.1 µg·h/mL
- Cmax [5]: 0.8 µg/mL
- Vd [20]: 10.3 L/kg
- clearance [21]: 6.2 L/h/kg
- bioavailability [22]: 72%
- half-life [23]: 2.4 h
- AUC [24]: 1.9 µg·h/mL
- Cmax [25]: 0.6 µg/mL

SMILES: O=P1(N(CCCl)CCCl)NCCCO1 (stereo not drawn) [CYCLOPHOSPHAMIDE ANHYDROUS]
- inhibition in vivo at 12.5 mg/kg/day [26]: 73%
